The record followed here is ChEMBL document CHEMBL1127668, “Antagonist, partial agonist, and full agonist imidazo[1,5-a]quinoxaline amides and carbamates acting through the GABAA/benzodiazepine receptor” (J Med Chem, 1994).

“And” between values parts separate entries of the source, which are not always exact repeats. Identical values can stand only once.

A short description of assay [1]: Displacement of [3H]flunitrazepam from alpha-1-beta-2-gamma-2 GABA-A receptor subunits expressed in Sf9 cell membranes. Also on record: species or system Rattus norvegicus. The gist of the method:
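Sf-9 membranes from cells infected with baculovirus carrying α1, β2 and γ2 cDNAs, harvested 60 h postinfection. Assay in normal saline with 6 nM [3H]flunitrazepam, 50 µg membrane protein and six test concentrations; 60 min at 4 °C; glass-fiber filtration, four cold washes, scintillation counting.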

Assay [2] can be described thus: Displacement of [3H]-Ro- 15-4513 from alpha-1-beta-2-gamma-2 GABA-A receptor subunits expressed in Sf9 cell membranes. Also on record: species or system Rattus norvegicus.
Assay [3] concerns the target GABA-A receptor; anion channel. Nature of the assay: Displacement of [3H]- flunitrazepam from rat GABA-A benzodiazepine receptor. In kind it is protein-complex assay.
Assay [4] addresses T1, GABA-A receptor; anion channel (Rattus norvegicus) (UniProt O09028+P15431+P18506+P18508+P19969+P20236+P23574+P23576+P28471+P28473+P30191+P62813+P63079+P63138+Q91ZM7+Q9ES14). Nature of the assay: Shift in the affinity of [35S]TBPS for the chloride channel of GABAA receptor complex in the presence and absence of compound. It counts as protein-complex assay.
The species named for assay [5] is Rattus norvegicus. Description: Chloride ion influx in rat cerebrocortical membranes. In kind it is functional.
In assay [6] the test system is Rattus norvegicus. Description: The compound was tested for antagonistic activity against metrazole induced convulsions in rats after ip administration. It counts as functional.
Assay [7] concerns Rattus norvegicus. Nature of the assay: The compound was tested for antagonistic activity against metrazole induced convulsions in rats, after ip administration. In kind it is functional.
Assay [8] concerns the target GABA A receptor alpha-6/beta-2/gamma-2 (Homo sapiens, UniProt P18507+P47870+Q16445). Nature of the assay: Displacement of [3H]-Ro- 15-4513 from alpha-6-beta-2-gamma-2 GABA-A receptor subunits expressed in Sf9 cell membranes. An outline of the steps: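 Sf-9 cells infected with baculovirus carrying α6, β2 and γ2 cDNAs, harvested 60 h postinfection; membranes stored at -80 °C in 300 mM sucrose, 5 mM Tris/HCl pH 7.5, 20% glycerol. 50 µg membrane protein with 6 nM [3H]Ro 15-4513 and six test concentrations in normal saline, 60 min at 4 °C; filtered, washed, scintillation counted.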

Assay [9] concerns the target T1, GABA-A receptor; anion channel (Rattus norvegicus). Description: Inhibition of [35S]TBPS binding to GABA-A receptor complex. It counts as protein-complex assay.

Sequence of GABA A receptor alpha-6/beta-2/gamma-2 (P47870 whole entry): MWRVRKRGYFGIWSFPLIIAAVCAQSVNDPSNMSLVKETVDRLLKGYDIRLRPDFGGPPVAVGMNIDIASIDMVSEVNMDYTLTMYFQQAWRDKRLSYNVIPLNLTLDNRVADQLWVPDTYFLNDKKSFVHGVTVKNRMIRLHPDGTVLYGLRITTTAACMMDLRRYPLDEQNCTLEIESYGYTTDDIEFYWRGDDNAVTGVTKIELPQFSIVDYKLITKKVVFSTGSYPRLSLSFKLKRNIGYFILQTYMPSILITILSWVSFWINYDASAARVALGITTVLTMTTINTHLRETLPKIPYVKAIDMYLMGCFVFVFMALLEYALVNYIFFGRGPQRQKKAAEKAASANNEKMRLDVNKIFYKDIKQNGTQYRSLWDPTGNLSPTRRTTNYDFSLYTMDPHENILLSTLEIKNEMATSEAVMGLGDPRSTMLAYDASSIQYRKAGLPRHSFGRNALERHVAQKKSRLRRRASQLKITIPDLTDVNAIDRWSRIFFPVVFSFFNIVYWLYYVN
Sequence of GABA A receptor alpha-6/beta-2/gamma-2 (P18507 whole entry): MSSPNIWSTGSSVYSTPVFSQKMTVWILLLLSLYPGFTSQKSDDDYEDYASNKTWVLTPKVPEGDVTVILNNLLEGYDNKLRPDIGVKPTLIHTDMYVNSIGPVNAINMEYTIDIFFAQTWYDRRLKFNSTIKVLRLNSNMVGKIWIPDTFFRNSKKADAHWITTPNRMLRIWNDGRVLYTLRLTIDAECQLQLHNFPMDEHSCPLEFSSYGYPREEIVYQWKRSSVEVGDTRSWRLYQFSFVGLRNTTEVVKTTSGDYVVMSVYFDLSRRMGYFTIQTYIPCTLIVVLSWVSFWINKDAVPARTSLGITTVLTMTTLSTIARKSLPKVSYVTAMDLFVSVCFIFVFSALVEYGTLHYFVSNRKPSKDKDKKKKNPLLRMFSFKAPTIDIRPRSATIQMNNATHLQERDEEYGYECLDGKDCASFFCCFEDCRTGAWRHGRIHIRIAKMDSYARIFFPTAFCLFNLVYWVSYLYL
Sequence of GABA A receptor alpha-6/beta-2/gamma-2 (Q16445 whole entry): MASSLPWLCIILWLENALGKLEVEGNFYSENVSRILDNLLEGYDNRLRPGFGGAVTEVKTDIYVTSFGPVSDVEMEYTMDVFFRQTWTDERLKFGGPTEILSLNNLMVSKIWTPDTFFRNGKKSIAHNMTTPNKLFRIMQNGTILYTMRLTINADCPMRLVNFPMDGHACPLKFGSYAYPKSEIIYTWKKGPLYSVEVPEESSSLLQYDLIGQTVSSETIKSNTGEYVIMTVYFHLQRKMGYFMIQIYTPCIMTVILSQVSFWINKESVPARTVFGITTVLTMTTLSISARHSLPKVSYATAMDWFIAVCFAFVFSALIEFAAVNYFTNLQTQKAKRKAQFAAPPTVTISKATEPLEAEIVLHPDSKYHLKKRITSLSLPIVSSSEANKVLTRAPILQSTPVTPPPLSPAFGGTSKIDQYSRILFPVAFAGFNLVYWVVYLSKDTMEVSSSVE

For the molecule `CC(=O)N1Cc2c(-c3noc(C4CC4)n3)ncn2-c2cccc(F)c21`, the Ki in assay [1] was determined as 0.8 nM; in [2], 107 nM.
Turning to `O=C1CCC2c3c(-c4noc(C5CC5)n4)ncn3-c3ccccc3N12` (stereo not given), in assay [3], the Ki is 0.87 nM. Also, in [4], the TBPS shift worked out at 1.15. Also, the Chlorine uptake in the assay filed under Rattus norvegicus [5] turned out to be 0.29.
The molecule `O=C(c1ccccc1Cl)N1Cc2c(-c3noc(C4CC4)n3)ncn2-c2ccccc21` gave an inhibitory constant (Ki) in assay [3] of 1.4 nM. Also, in [4], the TBPS shift came to 0. Also, the Chlorine uptake in the assay listed under Rattus norvegicus [5] was 0.28. The same molecule showed an ED50 in the assay on Rattus norvegicus [6] of more than 50 mg/kg.
Turning to `O=C1CC[C@@H]2c3c(-c4noc(C5CC5)n4)ncn3-c3ccccc3N12`, the Ki in [3] stood at 0.65 nM. The TBPS shift in assay [4] was 0.9. This molecule also displayed an ED50 in the assay with Rattus norvegicus [6] of 1.9 mg/kg.
With `CC(=O)N1Cc2c(-c3noc(C4CC4)n3)ncn2-c2ccc(F)cc21`, the inhibition constant Ki in assay [3] is 0.69 nM; in assay [1], 0.6 nM; in assay [2], 81 nM. Moreover, the TBPS shift in assay [4] was determined as 1.11.
`O=C(c1ccccc1)N1Cc2c(-c3noc(C4CC4)n3)ncn2-c2cccc(F)c21`: the Ki in assay [3] was determined as 0.77 nM; in assay [1], 0.3 nM; in assay [2], 681 nM. Also, in assay [4], the TBPS shift was determined as 0.87. In the assay filed under Rattus norvegicus [5], the Chlorine uptake came out at 0.9. The molecule further returned a median effective dose (ED50) in the assay on Rattus norvegicus [7] of 25 mg/kg.
As for `CC(=O)N1Cc2c(-c3noc(C4CC4)n3)ncn2-c2ccccc21`, the results for the Ki in assay [3], in assay [1] and in [2] were 1.5 nM, 2.7 nM and 124 nM, respectively. In assay [4], the TBPS shift worked out at 0.9. For the same molecule, the 50% effect level in the assay with Rattus norvegicus [6] (ED50) was put at a dose of 35 mg/kg.
In the case of `CC(C)(C)OC(=O)c1ncn2c1CN(C(=O)c1ccccc1Cl)c1ccccc1-2`, the inhibitory constant (Ki) in assay [3] turned out to be 4 nM. Further, in assay [4], the TBPS shift was found to be 0.2. Moreover, in the assay filed under Rattus norvegicus [5], the Chlorine uptake is -0.15. The same molecule returned an ED50 with Rattus norvegicus [6] of more than 50 mg/kg.
Consider `Cc1ccc(-c2nc3ccc(C)cn3c2CC(=O)N(C)C)cc1` [ZOLPIDEM], for which it took a dose of 4.4 mg/kg to reach the 50% effect level in the assay with Rattus norvegicus [6] (ED50).
In assay [3], `CC(=O)N1c2ccccc2-n2cnc(-c3noc(C4CC4)n3)c2C1(C)C` showed a Ki of 4.8 nM. The TBPS shift in assay [4] was found to be 0.7. For the same molecule, the 50% effect level in the assay with Rattus norvegicus [6] (ED50) was put at a dose of 30 mg/kg.
As to `CCOC(=O)c1ncn2c1CN(C)C(=O)c1cc(N=[N+]=[N-])ccc1-2` [Ro-154513], the figures for the Ki in assay [8] and in assay [1] were 5.4 nM and 15 nM, respectively.
Molecule `CC(C)OC(=O)N1c2ccccc2-n2cnc(-c3noc(C4CC4)n3)c2C1(C)C` came in with a Ki in assay [3] of 6.7 nM. The TBPS shift in assay [4] was determined as 1.2. In addition, in the assay filed under Rattus norvegicus [5], the Chlorine uptake was 0.7. The ED50 in the assay on Rattus norvegicus [6] amounted to 3.7 mg/kg.
`CC(=O)N1Cc2c(-c3nc(C4CC4)no3)ncn2-c2ccccc21` yielded a Ki in [3] of 6.6 nM. Also, the TBPS shift in [4] turned out to be 0.7. Moreover, the Chlorine uptake in the assay filed under Rattus norvegicus [5] amounted to 0.6. In the assay with Rattus norvegicus [6], this molecule returned a median effective dose (ED50) of 42 mg/kg.
In [8], `CN1C(=O)CN=C(c2ccccc2)c2cc(Cl)ccc21` [DIAZEPAM] displayed a Ki of more than 7000 nM. Further, the Chlorine uptake in the assay listed under Rattus norvegicus [5] worked out at 1. Also, in the assay with Rattus norvegicus [7], it took a dose of 0.5 mg/kg to reach the 50% effect level (ED50).
In the case of `O=C1CC[C@H]2c3c(-c4noc(C5CC5)n4)ncn3-c3ccccc3N12`, the affinity in [3] corresponds to a Ki of 0.62 nM. The TBPS shift in assay [4] turned out to be 1.05. In addition, the 50% effective dose (ED50) in the assay with Rattus norvegicus [6] stood at 1.1 mg/kg.
`CC(C)(C)OC(=O)c1ncn2c1C1CCC(=O)N1c1ccccc1-2` (stereo not given): the inhibitory constant (Ki) is 0.76 nM in assay [3], 0.4 nM in [1] and 13.2 nM in assay [2]. Moreover, the TBPS shift in [9] was determined as 0.06. Moreover, the 50% effective dose (ED50) with Rattus norvegicus [6] is more than 50 mg/kg.
For the molecule `O=C(c1ccccc1)N1Cc2c(-c3noc(C4CC4)n3)ncn2-c2ccc(F)cc21`, the values for the inhibition constant (Ki) in assay [3], in assay [1] and in [2] were 0.58 nM, 0.4 nM and more than 10000 nM, respectively. The TBPS shift in [4] was found to be 0.98. In the assay filed under Rattus norvegicus [5], the Chlorine uptake is 0.67.
For `CC(C)(C)OC(=O)N1Cc2c(-c3noc(C4CC4)n3)ncn2-c2ccccc21`, the Ki in assay [3] came to 1.9 nM. Besides, the TBPS shift in assay [4] is 2.9. This molecule also showed a 50% effective dose (ED50) in the assay on Rattus norvegicus [6] of 0.06 mg/kg.
For the molecule `O=C(c1ccccc1)N1Cc2c(-c3noc(C4CC4)n3)ncn2-c2ccccc21`, the inhibition constant Ki in assay [3] was 4.3 nM; in [1] it was 0.3 nM; in [2], 1140 nM. The TBPS shift in assay [4] was 0.5.
For the molecule `O=C1OCC2c3c(-c4noc(C5CC5)n4)ncn3-c3ccccc3N12` (stereo not given), in assay [3], the Ki was 2.4 nM. Also, in assay [4], the TBPS shift is 0.96. In the assay listed under Rattus norvegicus [5], this molecule yielded a Chlorine uptake of 0.5.
Take `CC(=O)N1Cc2c(C(=O)OC(C)(C)C)ncn2-c2ccccc21`: the TBPS shift in [4] was -0.06. This molecule also yielded a Chlorine uptake in the assay filed under Rattus norvegicus [5] of 0.
Take `COC(=O)N1c2ccccc2-n2cnc(-c3noc(C4CC4)n3)c2C1(C)C`: the affinity in assay [3], expressed as Ki, was 6.8 nM. Also, the TBPS shift in assay [4] is 1.04 and 0.8. Further, the Chlorine uptake in the assay listed under Rattus norvegicus [5] is 1.18 and 0.4. The molecule further registered a 50% effective dose (ED50) in the assay with Rattus norvegicus [6] of more than 50 mg/kg.
On to `CC(C)(C)OC(=O)c1ncn2c1CN(C(=O)OC(C)(C)C)c1ccccc1-2`, for which the Ki in assay [3] is 5.1 nM. The TBPS shift in [4] worked out at 0.45. This molecule also yielded a Chlorine uptake in the assay filed under Rattus norvegicus [5] of 0.14.
